Source: ChEMBL document CHEMBL4130343, “Design, synthesis, and evaluation of benzofuran derivatives as novel anti-pancreatic carcinoma agents via interfering the hypoxia environment by targeting HIF-1α pathway” (Eur J Med Chem, 2017)
Converted amounts (≈) assume the structure as drawn.

Tests used:
PANC-1 [1] = experiment: Antiproliferative activity against human PANC1 cells after 48 hrs by MTT assay; assay type: functional, cell-based; conditions: PANC-1, 48 h
Outline: (§1)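 Cells were seeded at 5×10^5 cells/mL overnight and exposed to graded compound concentrations for 48 h. MTT (5 mg/mL stock) was added for 4 h at 37 °C, and formazan was dissolved in DMSO. Absorbance was read at 570 nm. IC₅₀ was fitted from the curves; values are mean ± SD, n = 3.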

BXPC-3 = experiment: Antiproliferative activity against human BxPC3 cells after 48 hrs by MTT assay; assay type: functional, cell-based; conditions: BXPC-3, 48 h; outline: as §1
HCT-116 [2] = experiment: Antiproliferative activity against human HCT116 cells after 48 hrs by MTT assay; assay type: functional, cell-based; conditions: HCT-116, 48 h; outline: as §1
HCT-116 [3] = experiment: Antiproliferative activity against p53-deficient human HCT116 cells after 48 hrs by MTT assay; assay type: functional, cell-based; conditions: HCT-116, 48 h; outline: as §1
MCF7 = experiment: Antiproliferative activity against human MCF7 cells after 48 hrs by MTT assay; assay type: functional, cell-based; conditions: MCF7, 48 h; outline: as §1
A549 = experiment: Antiproliferative activity against human A549 cells after 48 hrs by MTT assay; assay type: functional, cell-based; conditions: A549, 48 h; outline: as §1
MDA-MB-231 = experiment: Antiproliferative activity against human MDA-MB-231 cells after 48 hrs by MTT assay; assay type: functional, cell-based; conditions: MDA-MB-231, 48 h; outline: as §1
[4] = Intrinsic aqueous solubility of the compound; assay type: physicochemical; conditions: read-out: Intrinsic_solubility
Outline: (§2)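 Intrinsic aqueous solubility and log D at pH 7.4 were measured on a pION Gemini Profiler.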

[5] = Distribution co-efficient, log D of the compound at pH 7.4; assay type: physicochemical; conditions: buffer; outline: as §2
[6] = Effective permeability of the compound at pH 7.4 by PAMPA; assay type: ADME; conditions: read-out: Peff
Outline: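 Effective permeability was measured by double-sink PAMPA on a pION PAMPA Explorer.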

PANC-1 [7] = experiment: Antitumor activity against human PANC1 cells xenografted in nude mouse assessed as inhibition of tumor weight at 10 mg/kg administered every 2 days for 21 days relative to vehicle-treated control; assay type: functional

SMILES	IC50 (PANC-1 [1]) [µM]	IC50 (BXPC-3) [µM]	IC50 (HCT-116 [2]) [µM]	IC50 (HCT-116 [3]) [µM]	IC50 (MCF7) [µM]	IC50 (A549) [µM]	IC50 (MDA-MB-231) [µM]	solubility [4] [µg/mL]	logD [5]	Papp [6] [×10⁻⁶ cm/s]	inhibition in vivo at 10 mg/kg (PANC-1 [7]) [%]
Cc1c(C(=O)NCCN(C(C)C)C(C)C)oc2ccc(N(Cc3ccc(Br)cc3)S(=O)(=O)c3ccc(Br)cc3)cc12	6.25	28.3	10.4	3.11	10.9	5.5	9.44				
CCN(CC)CCNC(=O)c1nc2cc(N(Cc3ccc(Br)cc3)S(=O)(=O)c3ccc(Br)cc3)ccc2o1	12.6	16.3	14.3								
Cc1c(C(=O)NCCNc2ccccc2)oc2ccc(N(Cc3ccc(Br)cc3)S(=O)(=O)c3ccc(Br)cc3)cc12	> 40	> 40	> 40	> 40	> 40	> 40	> 40				
Cc1c(C(=O)NCCc2ccc(S(N)(=O)=O)cc2)oc2ccc(N(Cc3ccc(Br)cc3)S(=O)(=O)c3ccc(Br)cc3)cc12	> 40	> 40	5.59	19.2	> 40	> 40	> 40				
CCN(CC)CCNC(=O)c1oc2ccc(N(Cc3ccc(Br)cc3)S(=O)(=O)c3ccc(Br)cc3)cc2c1C	1.52	1.08	2.39	1.66	2.84	2.98	3.73	21 (≈ 31 µM)	2.53	2.54	
Cc1c(C(=O)OCCCN(C)C)oc2ccc(N(Cc3ccc(Br)cc3)S(=O)(=O)c3ccc(Br)cc3)cc12	24.6	24.2	11.2	7.05	39.7	> 40	28.6				
CC(=O)NCCNC(=O)c1oc2ccc(N(Cc3ccc(Br)cc3)S(=O)(=O)c3ccc(Br)cc3)cc2c1C	34.8	> 40	12.2	20.4	21.3	> 40	> 40				
Cc1c(C(=O)NCC(O)CO)oc2ccc(N(Cc3ccc(Br)cc3)S(=O)(=O)c3ccc(Br)cc3)cc12 (stereo not drawn)	29.3	27.6	27.8	11.5	36.5	30.5	16.5				
Cc1c(C(=O)NCCCN(C)C)oc2ccc(N(Cc3ccc(Br)cc3)S(=O)(=O)c3ccc(Br)cc3)cc12	2.3	2.02	3.07	3.73	3.71	4.31	6.68				
Cc1c(C(=O)NCCc2ccccn2)oc2ccc(N(Cc3ccc(Br)cc3)S(=O)(=O)c3ccc(Br)cc3)cc12	> 40	> 40	> 40	> 40	> 40	> 40	> 40				
CN(C)CCNC(=O)c1nc2cc(N(Cc3ccc(Br)cc3)S(=O)(=O)c3ccc(Br)cc3)ccc2o1	13.6	13.7	14.3								
COc1cccc2c1C(=O)c1c(O)c3c(c(O)c1C2=O)C[C@@](O)(C(=O)CO)C[C@@H]3O[C@H]1C[C@H](N)[C@H](O)[C@H](C)O1 [DOXORUBICIN]	0.41	0.56					0.49				71.9
Cc1ccc(NC(=O)c2oc3ccc(N(Cc4ccc(Br)cc4)S(=O)(=O)c4ccc(Br)cc4)cc3c2C)nc1	> 40	> 40	> 40	> 40	> 40	> 40	> 40				

More lines, main results first:

IC50 (PANC-1 [1]) [µM]	IC50 (BXPC-3) [µM]	IC50 (HCT-116 [2]) [µM]	IC50 (HCT-116 [3]) [µM]	IC50 (MCF7) [µM]	IC50 (A549) [µM]	IC50 (MDA-MB-231) [µM]	solubility [4] [µg/mL]	logD [5]	Papp [6] [×10⁻⁶ cm/s]	SMILES	inhibition in vivo at 10 mg/kg (PANC-1 [7]) [%]
2.78	2.36	2.67	2.29	5.44	5.29	8.17				Cc1c(C(=O)NCCN2CCCC2)oc2ccc(N(Cc3ccc(Br)cc3)S(=O)(=O)c3ccc(Br)cc3)cc12	
8.38	19.6	3	3.3	9.72	8.68	9.04				Cc1c(C(=O)N2CCNCC2)oc2ccc(N(Cc3ccc(Br)cc3)S(=O)(=O)c3ccc(Br)cc3)cc12	
5.91	10.2	7.32								CN1CCC(NC(=O)c2nc3cc(N(Cc4ccc(Br)cc4)S(=O)(=O)c4ccc(Br)cc4)ccc3o2)CC1	
7.65	7.88	10.9								CCN(CC)CCNC(=O)c1sc2ccc(N(Cc3ccc(Br)cc3)S(=O)(=O)c3ccc(Br)cc3)cc2c1C	
2.49	5.13	2.44	2.37	4.37	3.08	7.96				CNCCNC(=O)c1oc2ccc(N(Cc3ccc(Br)cc3)S(=O)(=O)c3ccc(Br)cc3)cc2c1C	
5.94	4.79	3.64	1.2	3.66	5.4	8.24				Cc1c(C(=O)NCCN(C)C)oc2ccc(N(Cc3ccc(Br)cc3)S(=O)(=O)c3ccc(Br)cc3)cc12	
> 40	> 40	7.88	21.9	> 40	> 40	> 40				Cc1c(C(=O)N2CCNC(=O)C2)oc2ccc(N(Cc3ccc(Br)cc3)S(=O)(=O)c3ccc(Br)cc3)cc12	
10.5	17.4	15.8								CCN(CC)CCNC(=O)c1[nH]c2ccc(N(Cc3ccc(Br)cc3)S(=O)(=O)c3ccc(Br)cc3)cc2c1C	
5.2	7.1	10.1								Cc1c(C(=O)NC2CCN(C)CC2)sc2ccc(N(Cc3ccc(Br)cc3)S(=O)(=O)c3ccc(Br)cc3)cc12	
> 40	> 40	8.55	5.47	> 40	22.3	> 40				Cc1c(C(=O)N2CCN(C)CC2)oc2ccc(N(Cc3ccc(Br)cc3)S(=O)(=O)c3ccc(Br)cc3)cc12	
32.1	27.2	10.5	13.3	17.2	21.4	23.5				Cc1c(C(=O)NCCN2CCOCC2)oc2ccc(N(Cc3ccc(Br)cc3)S(=O)(=O)c3ccc(Br)cc3)cc12	
6.94	3.71	2.23	2.84	3.36	5.17	9.26				Cc1c(C(=O)NCCN2CCCCC2)oc2ccc(N(Cc3ccc(Br)cc3)S(=O)(=O)c3ccc(Br)cc3)cc12	
26.2	16.6	23.1	28.3	32.8	33.7	19.4				Cc1c(C(=O)N2CCCC(C)C2)oc2ccc(N(Cc3ccc(Br)cc3)S(=O)(=O)c3ccc(Br)cc3)cc12 (stereo not drawn)	
11.2	6.98	16.6								Cc1c(C(=O)NCCN(C)C)[nH]c2ccc(N(Cc3ccc(Br)cc3)S(=O)(=O)c3ccc(Br)cc3)cc12	
23.8	29.1	22.1	26.4	15.4	19.1	25.1				Cc1c(C(=O)N2CCOCC2)oc2ccc(N(Cc3ccc(Br)cc3)S(=O)(=O)c3ccc(Br)cc3)cc12	
> 40	> 40	> 40	> 40	> 40	> 40	> 40				Cc1c(C(=O)NCCS(C)(=O)=O)oc2ccc(N(Cc3ccc(Br)cc3)S(=O)(=O)c3ccc(Br)cc3)cc12	
5.04	2.6	3.81	2.59	5.66	5.03	7.5				Cc1c(C(=O)NCCN2CCN(C)CC2)oc2ccc(N(Cc3ccc(Br)cc3)S(=O)(=O)c3ccc(Br)cc3)cc12	
7.89	9	9.8								Cc1c(C(=O)NCCN(C)C)sc2ccc(N(Cc3ccc(Br)cc3)S(=O)(=O)c3ccc(Br)cc3)cc12	
3.67	7.5	14.5								Cc1c(C(=O)NC2CCN(C)CC2)[nH]c2ccc(N(Cc3ccc(Br)cc3)S(=O)(=O)c3ccc(Br)cc3)cc12	
